Beta apoptosis: beta cell apoptosis inhibition; AID 435005; hit rate 0.8% among 300,000; INS-1E cytokine-induced death, ATP luminescence, 48 h; percent of positive-control rescue, neutral wells zero; protection from apoptosis, % (no concentration beside the values);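 active = Every replicate reaches about 75%, or at least half do and their mean reaches it too, limit read from the data; inconclusive = At least half of replicates reach the limit but their mean does not; inactive = Under half of replicates reach the limit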;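 also: 0% = cytokine-treated negative control wells and 100% = positive control rescue; higher means more ATP so stronger rescue from cytokine killing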
CSC inhib: blocks cancer stem cells. inhibition, % at 7.5 µM. cancer stem cell-like cells viability, luminescence. hit rate 1.1% among 300,000; in the data active = inhibition above about 75%; inconclusive = no clear call, values can overlap the other calls; tested in HMLE shEcad cells
NALP3 yeast inh: NALP3 inhibition in yeast. Yeast reconstituted NLRP3/ASC/caspase-1, beta-gal luminescence, 24 h. inhibition, % at 10 µM. hit rate 0.39% among 330,000. AID 2825;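 active = inhibition of 50% or more; inactive = inhibition below 50%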;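 also: plate controls were induced DMSO wells for no effect and uninduced yeast grown without galactose for full effect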
Calb FLC: C. albicans growth modulation with fluconazole. growth inhibition, % (concentration not given with the values). hit rate 0.57% among 300,000. C. albicans CaCi-2 (fluconazole-resistant clinical isolate) + fluconazole, Alamar Blue growth, 48 h;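 active = growth inhibition above about 58% in most replicates, limit read from the data, passing the limit was not always enough; inconclusive = exactly half the replicates above a set limit; inactive = most replicates below a set limit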;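 also: all wells also contain fluconazole at 8 µg/ml as a sub-toxic cotreatment; 0% = median of DMSO wells and 100% = median of geldanamycin control wells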
T cruzi repl: T. cruzi replication inhibition | T. cruzi beta-gal in NIH3T3, luminescence, 90 h | AID 1885 | hit rate 1.4% among 300,000 | inhibition, % (no concentration beside the values);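 active = mean inhibition across valid replicates above about 55%, limit read from the data; inconclusive = mean below that limit but half or more replicates reach it; inactive = mean below it, under half of replicates reach it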;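 also: signal also drops with host cell toxicity which is not excluded here; 0% = plate median of DMSO wells and 100% = zero luminescence signal; higher percent means less beta-gal luminescence so fewer parasites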
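System: Mouse NIH/3T3 fibroblasts infected with β-gal-expressing T. cruzi Tulahuen C4 | Quantity: NIH/3T3 cells, 5,000 per well | Reagent: 5000 reporter trypomastigotes per well | Dosing: Compound pinned at 50 nL/well, DMSO | Schedule: 3 h host attachment, then at least 90 h co-culture | Detection: GalScreen luminescence, 60 min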
Mdm2-MdmX inh: inhibitors of human Mdm2/MdmX interaction. O15151+Q00987. SaOS-2 split-luciferase Mdm2/MdmX complementation, luminescence. inhibition, % at 8 µM. hit rate 3% among 330,000. AID 485346;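 active = inhibition of at least 50% at 8 µM in the primary screen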
Target sequence (O15151 whole entry, looked up): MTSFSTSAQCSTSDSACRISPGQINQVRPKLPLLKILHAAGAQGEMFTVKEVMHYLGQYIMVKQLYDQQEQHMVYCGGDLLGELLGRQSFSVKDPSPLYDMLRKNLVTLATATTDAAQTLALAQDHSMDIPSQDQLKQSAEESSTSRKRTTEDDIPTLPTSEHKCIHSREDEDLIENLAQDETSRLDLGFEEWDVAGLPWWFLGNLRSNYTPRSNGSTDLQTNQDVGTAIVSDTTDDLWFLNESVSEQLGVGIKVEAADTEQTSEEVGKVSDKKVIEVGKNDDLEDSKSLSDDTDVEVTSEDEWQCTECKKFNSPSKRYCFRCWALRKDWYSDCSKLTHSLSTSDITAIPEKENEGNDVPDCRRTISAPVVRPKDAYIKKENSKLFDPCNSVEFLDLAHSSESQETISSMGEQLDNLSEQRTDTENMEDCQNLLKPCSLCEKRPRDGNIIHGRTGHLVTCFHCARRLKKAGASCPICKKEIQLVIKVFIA
Target sequence (Q00987 whole entry, looked up): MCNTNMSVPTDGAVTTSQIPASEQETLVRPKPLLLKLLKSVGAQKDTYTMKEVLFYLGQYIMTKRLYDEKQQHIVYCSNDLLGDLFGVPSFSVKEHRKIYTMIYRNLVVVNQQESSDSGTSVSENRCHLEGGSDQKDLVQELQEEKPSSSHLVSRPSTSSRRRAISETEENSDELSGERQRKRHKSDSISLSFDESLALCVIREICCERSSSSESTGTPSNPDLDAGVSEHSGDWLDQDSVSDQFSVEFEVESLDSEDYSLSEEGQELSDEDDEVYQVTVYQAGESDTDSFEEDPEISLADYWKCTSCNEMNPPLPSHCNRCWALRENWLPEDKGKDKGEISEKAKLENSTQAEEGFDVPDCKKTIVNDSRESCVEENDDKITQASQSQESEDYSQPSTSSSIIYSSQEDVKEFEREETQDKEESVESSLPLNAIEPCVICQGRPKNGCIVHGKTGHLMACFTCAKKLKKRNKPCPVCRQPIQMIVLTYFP
Mdm2 MdmX conf: human Mdm2/MdmX binding inhibition, confirmed; shares compounds with Mdm2-MdmX inh; luminescent assay; inhibition, % at 8 µM; hit rate 55% among 10,000; in the data active = inhibition above about 40%
FLuc counter: counter-screen for Mdm2/MdmX inhibitors: full-length luciferase; shares compounds with Mdm2-MdmX inh; SaOS-2 full-length luciferase counterscreen, luminescence; inhibition, % at 8 µM; hit rate 77% among 6,200; AID 504607;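 active = mean inhibition at 8 µM reaching about 37%, which flags the compound as non-specific, limit read from the data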;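 also: p53-null SaOS-2 cells with luciferase driven by a doxycycline-inducible promoter; compound on cells about two nights before reading with doxycycline added after day one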
Numbers without * were called inactive; ? = inconclusive; · = no result shown. Shown are actives, neighbours in structure and some others; about 5.3% of the full set was active somewhere.

SMILES	Beta apoptosis	CSC inhib	NALP3 yeast inh	Calb FLC	T cruzi repl	Mdm2-MdmX inh	Mdm2 MdmX conf	FLuc counter
C=CCN1N=C(c2ccc(NC(=O)c3ccccc3)cc2)CSC1=O	2	-3	10	0	-6	66*	4	·
Cc1ccc(-c2nc3ncccn3c2NC2CCCC2)o1	3	-24	23	-14	-5	0	·	·
CCc1cccc2c(C(=O)CN3C(=O)N(C)C4(CCCCC4)C3=O)c[nH]c12	0	·	12	·	·	52*	24	·
COc1ccc(C)cc1NC(=O)c1ccccc1NS(=O)(=O)c1ccc(Cl)s1	36	?	-4	31	4	89*	79*	32
COc1ccccc1CNCC(O)(c1ccc(Cl)cc1)c1ccc(Cl)cc1	19	-14	20	-16	37	54*	16	·
CCOc1cc(/C=N/n2c(C)nc3ccccc3c2=O)ccc1O	-5	-2	2	7	-4	12	·	·
N#Cc1c(NCCN)nc(-c2ccccc2)c2c1CCCC2	5	10	32	-1	15	58*	20	·
COc1cccc(CNCCc2c[nH]c3ccccc23)c1OCc1ccc(F)cc1	24	15	18	16	49	68*	38	·
N=c1c2c(ncn1Cc1ccco1)Oc1c(ccc3ccccc13)C2c1ccccc1 (centres undefined)	·	102*	21	-5	-11	70*	70*	55*
N#Cc1c([N+](=O)[O-])cc([N+](=O)[O-])cc1S(=O)(=O)Cc1ccccc1	113*	125*	0	·	·	98*	96*	0
Cc1ccc(/C=N/NC(=O)c2cccc([N+](=O)[O-])c2)o1	1	-5	·	0	-8	·	·	·
N#Cc1c(NCCCO)nc(-c2ccccc2)c2c1CCCC2	-3	5	-35	20	14	16	·	·
CN(C(=S)Nc1ccc(SC(F)F)cc1)C(c1ccccc1)c1ccccc1	-7	?	15	-2	-5	56*	7	·
CCOC(=O)c1sc(NC(=O)CSc2nnnn2-c2ccc(C)cc2)c(C(=O)OCC)c1C	6	·	10	-17	-4	10	·	·
Nc1c(N(C(=O)Nc2ccc(Cl)c(Cl)c2)C2CCCC2)c(=O)[nH]c(=O)n1Cc1ccccc1	27	-28	-9	-6	14	78*	18	·
O=S(=O)(Nc1cccc(Cl)c1)c1cccc(-n2cnnn2)c1	0	5	-1	·	·	-7	·	·
COc1ccc(C2C(C(=O)N3CCN(c4ccccn4)CC3)CCC(=O)N2c2ccc(OC)cc2)cc1 (centres undefined)	-12	-17	5	-12	-3	24	·	·
COc1ccc(NC(=O)Cn2cnc3ccccc3c2=O)cc1OC	·	-4	15	24	6	-25	·	·
Cc1ccc(O)c(CNCCNCc2cc(C)ccc2O)c1	53	-17	22	-31	27	73*	52*	33
O=C(N/N=C/c1c(-c2ccccc2)[nH]c2ccccc12)c1cccnc1	0	4	11	10	8	52*	53*	68*
O=S(=O)(Nc1cccc2ncccc12)c1cccs1	13	5	-5	95*	47	74*	100*	52*
Cc1ccc(C(=O)c2oc3ccccc3c2NC(=O)c2cc(-c3cc(C)ccc3O)n[nH]2)cc1	24	6	14	-2	19	78*	32	72*
Cc1cc(C)c(C(=O)/C=C/c2cccc3ccccc23)c(=O)[nH]1	-4	45	12	12	21	88*	94*	58*
COc1ccc(-c2nc3c(c(=O)n(C)c(=O)n3C)n2CC2CC(c3ccccc3)=NO2)cc1OC (centres undefined)	-2	·	16	3	-14	61*	45*	89*
CN(C)C(/C=C/Nc1ccc(Br)cc1)=C(C#N)C#N	-1	-21	1	-7	4	-41	·	·
SMILES	Beta apoptosis	CSC inhib	NALP3 yeast inh	Calb FLC	T cruzi repl	Mdm2-MdmX inh	Mdm2 MdmX conf	FLuc counter
O=C1OC2(c3ccccc3)C3CCCC2C13	6	-3	-4	-2	14	17	·	·
CNC(C)C#Cc1ccc2c(=O)c3cc(C)c(C)cc3oc2c1 (centres undefined)	-8	3	1	-7	-5	-49	·	·
CC(=O)c1c(C)n(-c2cccc(Cl)c2)c2ccc(O)cc12	-11	-12	8	3	1	43	·	·
Cc1ccc(-n2ncc3c(=O)n(CC(=O)NC4CCCCC4)cnc32)cc1C	1	1	7	-5	-21	11	·	·
Cc1c(C(=O)N2CCN(Cc3ccc4c(c3)OCO4)CC2)sc2ncnc(N3CCN(c4ccccc4)CC3)c12	3	19	20	-3	33	73*	34	·
COc1ccc(NC(=O)/C(Cl)=C(/Cl)S(=O)Cc2ccccc2Cl)cn1 (centres undefined)	·	·	29	·	·	98*	100*	2
CCc1ccc(C2=NN(c3ccc(S(N)(=O)=O)cc3)C(c3ccc(F)cc3)C2)cc1 (centres undefined)	18	31	-4	?	29	77*	11	·
O=C(N/N=C/c1ccccc1O)c1cccc(C(F)(F)F)c1	?	78*	0	80*	-18	69*	73*	36
COc1cccc(-c2nn(C)c3sc(C(=O)N4CCOCC4)cc23)c1	·	-4	1	7	-2	10	·	·
COc1c(C(=O)Nc2ccccc2N2CCOCC2)cc2ccccc2c1Br	5	18	9	30	25	50*	14	·
CCOc1cc(CN2CCCC(N3CCc4ccccc4C3)C2)ccc1O (centres undefined)	·	·	14	11	53	1	·	·
Cc1ccc(/C=C2\SC(=S)N(CCCC(=O)NC3CCCC3)C2=O)cc1	1	-1	2	-3	-4	63*	34	·
